In brackets after ≈: the same amount, converted by molar mass.

Test [1] has as its system Aspergillus niger. The test can be described thus: Antifungal activity against Aspergillus niger at 50 ug/ml after 48 hrs by agar cup diffusion method. It is filed as functional. The following applies: read-out: IZ.
For test [2], the system named is Staphylococcus epidermidis. Briefly: Antibacterial activity against Staphylococcus epidermidis after 24 hrs by tube dilution method. It is filed as functional.
Test [3] has as its system Staphylococcus aureus. Briefly: Antibacterial activity against Staphylococcus aureus at 50 ug/ml after 24 hrs by agar cup diffusion method. It is filed as functional. The following applies: read-out: IZ. In outline:
(§1)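 Compounds dissolved in DMF. A fresh bacterial subculture in isotonic NaCl was mixed into sterile assay medium at 40–45 °C and poured into Petri dishes. Test solution went into marked wells. Plates stood 5 min, were covered for 1 h, then incubated at 37 °C for 24 h. Inhibition zones were measured as the average of three readings.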

Test [4] has as its system Salmonella typhi. The test can be described thus: Antibacterial activity against Salmonella typhi after 24 hrs by tube dilution method. The following applies: Salmonella enterica. It is filed as functional, Salmonella enterica subsp. enterica serovar Typhi.
Test [5] deals with Cryptococcus neoformans. Briefly: Antifungal activity against Cryptococcus neoformans at 50 ug/ml after 48 hrs by agar cup diffusion method. It is filed as functional. The following applies: read-out: IZ.
Test [6] has as its system Staphylococcus aureus. Briefly: Antibacterial activity against Staphylococcus aureus after 24 hrs by tube dilution method. It is filed as functional.
The subject of test [7] is Candida albicans. Briefly: Antifungal activity against Candida albicans at 50 ug/ml after 48 hrs by agar cup diffusion method. It is filed as functional. The following applies: read-out: IZ.
The subject of test [8] is Cryptococcus neoformans. Briefly: Antifungal activity against Cryptococcus neoformans after 48 hrs by tube dilution method. Format: functional.
In test [9] the test system is Escherichia coli. The test can be described thus: Antibacterial activity against Escherichia coli at 50 ug/ml after 24 hrs by agar cup diffusion method. Format: functional. The following applies: read-out: IZ. In outline: as §1
For test [10], the system named is Candida albicans. Briefly: Antifungal activity against Candida albicans after 48 hrs by tube dilution method. Format: functional.
Test [11] relates to Escherichia coli. Briefly: Antibacterial activity against Escherichia coli after 24 hrs by tube dilution method. It is filed as functional.
The test system of test [12] is Salmonella typhi. The test can be described thus: Antibacterial activity against Salmonella typhi at 50 ug/ml after 24 hrs by agar cup diffusion method. Format: functional, Salmonella enterica subsp. enterica serovar Typhi. The following applies: Salmonella enterica, read-out: IZ. Summed up: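 Agar cup diffusion against an ATCC or IMTECH standard strain. The test compound is dissolved in DMF. A fresh bacterial subculture in isotonic NaCl is mixed into sterile medium at 40–45 °C and poured into plates. Solution is added to marked wells, left 5 min, then covered 1 h. Plates are incubated at 37 °C for 24 h. The inhibition zone is the mean of three readings, with ampicillin as reference.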

The subject of test [13] is Aspergillus niger. The test can be described thus: Antifungal activity against Aspergillus niger after 48 hrs by tube dilution method. Format: functional.
Test [14] deals with Staphylococcus epidermidis. Briefly: Antibacterial activity against Staphylococcus epidermidis at 50 ug/ml after 24 hrs by agar cup diffusion method. Format: functional. The following applies: read-out: IZ. In outline: as §1

By MIC is commonly meant the smallest concentration in the dilution series that meets the test's criterion for growth inhibition. A lower MIC goes with greater potency. With `O=c1c2c3c(sc2nnn1-c1ccc(F)cc1)CCCC3`, the zone of inhibition at 50 µg/mL in the test with Aspergillus niger [1] was determined as 10 mm; in the test on Staphylococcus aureus [3], 32 mm; with Cryptococcus neoformans [5], 8 mm; in the test on Candida albicans [7], 8 mm; in the test with Escherichia coli [9], 26 mm; in the test with Salmonella typhi [12], 24 mm. Moreover, in test [14], the zone of inhibition at 50 µg/mL amounted to 32 mm. Moreover, the MIC in test [2] is 6.75 µg/mL (≈ 22.4 µM); in the test with Salmonella typhi [4], 12.5 µg/mL (≈ 41.5 µM); with Staphylococcus aureus [6], 6.75 µg/mL (≈ 22.4 µM); in the test with Cryptococcus neoformans [8], 75 µg/mL (≈ 249 µM); against Candida albicans [10] it was 37.5 µg/mL (≈ 124 µM); against Escherichia coli [11], 12.5 µg/mL (≈ 41.5 µM). 12.5 µg/mL (≈ 41.5 µM) was the least that counted as inhibitory in the test with Aspergillus niger [13] (MIC).

In the case of `O=c1c2c3c(sc2nnn1-c1ccccc1Cl)CCCC3`, the zone of inhibition at 50 µg/mL in the test on Aspergillus niger [1] is 14 mm; in the test on Staphylococcus aureus [3], 30 mm; in the test with Cryptococcus neoformans [5], 9 mm; in the test with Candida albicans [7] it was 8 mm; in the test with Escherichia coli [9], 24 mm; with Salmonella typhi [12] it was 20 mm. Also, in test [14], the zone of inhibition at 50 µg/mL is 30 mm. The MIC in test [2] was 12.5 µg/mL (≈ 39.3 µM); with Salmonella typhi [4], 12.5 µg/mL (≈ 39.3 µM); against Staphylococcus aureus [6], 12.5 µg/mL (≈ 39.3 µM); with Cryptococcus neoformans [8], 50 µg/mL (≈ 157 µM); against Candida albicans [10], 25 µg/mL (≈ 78.7 µM); against Escherichia coli [11], 25 µg/mL (≈ 78.7 µM). This molecule gave an MIC against Aspergillus niger [13] of 12.5 µg/mL (≈ 39.3 µM).

`O=c1c2c3c(sc2nnn1-c1cccc(Cl)c1)CCCC3`: the zone of inhibition at 50 µg/mL with Aspergillus niger [1] was determined as 13 mm; in the test with Staphylococcus aureus [3], 32 mm; in the test with Cryptococcus neoformans [5], 8 mm; with Candida albicans [7], 8 mm; with Escherichia coli [9], 26 mm; in the test with Salmonella typhi [12], 24 mm. Further, the zone of inhibition at 50 µg/mL in test [14] worked out at 30 mm. The MIC was 12.5 µg/mL (≈ 39.3 µM) in test [2]; 12.5 µg/mL (≈ 39.3 µM) against Salmonella typhi [4]; 12.5 µg/mL (≈ 39.3 µM) against Staphylococcus aureus [6]; 50 µg/mL (≈ 157 µM) against Cryptococcus neoformans [8]; 25 µg/mL (≈ 78.7 µM) with Candida albicans [10]; 25 µg/mL (≈ 78.7 µM) against Escherichia coli [11]. Moreover, the MIC against Aspergillus niger [13] stood at 12.5 µg/mL (≈ 39.3 µM).

For `O=c1c2c3c(sc2nnn1-c1ccc(Cl)cc1)CCCC3`, the zone of inhibition at 50 µg/mL in the test with Aspergillus niger [1] was 16 mm; with Staphylococcus aureus [3], 34 mm; in the test with Cryptococcus neoformans [5], 10 mm; in the test on Candida albicans [7], 10 mm; in the test with Escherichia coli [9] it was 26 mm; in the test with Salmonella typhi [12], 26 mm. For the same molecule, the zone of inhibition at 50 µg/mL in [14] turned out to be 32 mm. Further, the MIC in test [2] was found to be 12.5 µg/mL (≈ 39.3 µM); against Salmonella typhi [4], 12.5 µg/mL (≈ 39.3 µM); against Staphylococcus aureus [6], 12.5 µg/mL (≈ 39.3 µM); in the test on Cryptococcus neoformans [8] it was 37.5 µg/mL (≈ 118 µM); with Candida albicans [10], 25 µg/mL (≈ 78.7 µM); in the test on Escherichia coli [11] it was 25 µg/mL (≈ 78.7 µM). The molecule also registered a minimal inhibitory concentration (MIC) against Aspergillus niger [13] of 12.5 µg/mL (≈ 39.3 µM).

As for `O=c1c2c3c(sc2nnn1-c1ccc(F)c(Cl)c1)CCCC3`, the zone of inhibition at 50 µg/mL with Aspergillus niger [1] stood at 10 mm; in the test on Staphylococcus aureus [3] it was 26 mm; in the test on Cryptococcus neoformans [5] it was 8 mm; in the test with Candida albicans [7], 7 mm; in the test on Escherichia coli [9], 24 mm; in the test on Salmonella typhi [12], 20 mm. Moreover, in [14], the zone of inhibition at 50 µg/mL amounted to 24 mm. Further, the MIC in test [2] amounted to 12.5 µg/mL (≈ 37.2 µM); against Salmonella typhi [4] it was 12.5 µg/mL (≈ 37.2 µM); against Staphylococcus aureus [6] it was 12.5 µg/mL (≈ 37.2 µM); against Cryptococcus neoformans [8] it was 50 µg/mL (≈ 149 µM); against Candida albicans [10], 37.5 µg/mL (≈ 112 µM); in the test on Escherichia coli [11] it was 25 µg/mL (≈ 74.5 µM). This molecule also came in with an MIC in the test with Aspergillus niger [13] of 25 µg/mL (≈ 74.5 µM).

As to `CC1(C)S[C@@H]2[C@H](NC(=O)[C@H](N)c3ccccc3)C(=O)N2[C@H]1C(=O)O` [AMPICILLIN], the MIC in test [2] is 1.56 µg/mL (≈ 4.46 µM); in the test with Salmonella typhi [4], 6.25 µg/mL (≈ 17.9 µM); against Staphylococcus aureus [6], 0.5 µg/mL (≈ 1.43 µM); with Escherichia coli [11] it was 4 µg/mL (≈ 11.4 µM). The zone of inhibition at 50 µg/mL with Staphylococcus aureus [3] is 40 mm; in the test on Escherichia coli [9] it was 28 mm; with Salmonella typhi [12], 26 mm; in test [14] it was 36 mm.

As for `Clc1ccc(COC(Cn2ccnc2)c2ccc(Cl)cc2Cl)c(Cl)c1.O=[N+]([O-])O` (centres undefined) [MICONAZOLE NITRATE], the values for the zone of inhibition at 50 µg/mL with Aspergillus niger [1], in the test on Cryptococcus neoformans [5] and in the test on Candida albicans [7] were 16 mm, 14 mm and 12 mm, respectively. In addition, the MIC against Cryptococcus neoformans [8] stood at 20 µg/mL; in the test on Candida albicans [10], 12.5 µg/mL; in the test on Aspergillus niger [13], 10 µg/mL.

The values above are taken from ChEMBL document CHEMBL1240435, “Synthesis of some 3-substituted amino-4,5-tetramethylene thieno[2,3-d][ 1,2,3]-triazin-4(3H)-ones as potential antimicrobial agents” (2010).
